ChEMBL document CHEMBL1127740, “The discovery of capsazepine, the first competitive antagonist of the sensory neuron excitants capsaicin and resiniferatoxin” (J Med Chem, 1994)

Legend:
Rattus norvegicus [1] = species on record: Rattus norvegicus; experiment: In vitro agonist activity against [Ca2+] uptake in neonatal rat cultured spinal sensory neurons; assay type: functional
Procedure, shortened: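 Neonatal rat dorsal root ganglia were dissociated with collagenase then trypsin and cultured with 10% horse serum, 1 μg/mL NGF and 48 h of 10^-4 M cytosine arabinoside. Assays used 3–7-day cultures washed in Ca-free HEPES-buffered BSS (pH 7.4). Compound with 10 μCi/mL 45Ca2+ and 1% DMSO was applied for 10 min at room temperature; SDS extract was scintillation counted. Medium-only background; EC50 from ≥6 replicates/concentration.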

Rattus norvegicus [2] = species on record: Rattus norvegicus; experiment: In vitro antagonist activity against [Ca2+] uptake in neonatal rat cultured spinal sensory neurons; assay type: functional
Procedure, shortened: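 Cultured neonatal rat DRG neurons (3–7 days old, non-neuronal cells removed with cytosine arabinoside) were washed in Ca-free HEPES BSS, pH 7.4. 45Ca2+ uptake stimulated by a fixed 0.5 μM agent was measured with test compound in 1% DMSO over 10 min at room temperature. Cells were lysed with SDS and scintillation counted. IC50 is 50% reduction of the evoked response, from ≥6 replicates/concentration.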

| Compound | EC50 (Rattus norvegicus [1]) [nM] | IC50 (Rattus norvegicus [2]) [nM] |
| --- | --- | --- |
| COc1cc2c(cc1O)CN(/C(S)=N/CCc1ccc(Cl)cc1)CC2 | 1230 | – |
| CCCCCCCC/N=C(\S)N1CCc2c(ccc(O)c2O)C1 | > 100000 | 3480 |
| Oc1cc2c(cc1O)CN(C(=S)NCCc1ccc(Cl)cc1)C2 | 550 | – |
| CCCCCCCC/N=C(\S)NCc1ccc(O)c(OC)c1 | 60 | – |
| Oc1ccc(CNC(=S)NCCc2ccc(Cl)cc2)cc1O | 100 | – |
| CCCCCCCC/N=C(\S)N1CCc2cc(O)c(O)cc2C1 | 740 | – |
| COc1cc(C/N=C(\S)NCCc2ccc(Cl)cc2)ccc1O | 60 | – |
| COc1cc2c(cc1O)CN(/C(S)=N/CCc1ccc(Cl)cc1)C2 | > 100000 | > 100000 |
| Oc1cc2c(cc1O)CN(C(=S)NCCc1ccc(Cl)cc1)CCC2 [CAPSAZEPINE] | > 100000 | 420 |
| Oc1cc2c(cc1O)CN(C(=S)NCCc1ccc(Cl)cc1)CC2 | 290 | – |
| COc1cc2c(cc1OC)CN(/C(S)=N/CCc1ccc(Cl)cc1)CCC2 | > 100000 | 6990 |
| Oc1ccc2c(c1O)CCN(C(=S)NCCc1ccc(Cl)cc1)C2 | > 100000 | 440 |
| COc1cc2c(cc1O)CCN(/C(S)=N/CCc1ccc(Cl)cc1)C2 | 1090 | 1230 |
